{
  "source": "ChEMBL document CHEMBL4261487",
  "about": "“Small structural changes of the imidazopyridine diacylglycerol acyltransferase 2 (DGAT2) inhibitors produce an improved safety profile” (Medchemcomm, 2017)",
  "key": {"[1]": {"system": "Rattus norvegicus", "assay": "Unbound Cmax in Wistar Han IGS rat at 10 mg/kg, po qd administered for 14 days", "assay_type": "ADME, organism-based", "conditions": "in vivo, 336 h", "summary_of_the_method": "(§1)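 Wistar Han rats were dosed orally once daily for 14 days (exploratory, 5/sex/dose) or 1 month (toxicity, 10/sex/dose). Toxicokinetic satellite animals (3–4/sex/dose) were used, and steady-state systemic exposure is given as the mean of male and female values combined.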"}, "[2]": {"system": "Rattus norvegicus", "assay": "Unbound Cmax in Wistar Han IGS rat at 500 mg/kg, po qd administered for 14 days", "assay_type": "ADME, organism-based", "conditions": "in vivo, 336 h", "summary_of_the_method": "as §1"}, "[3]": {"system": "Rattus norvegicus", "assay": "Unbound AUC in Wistar Han IGS rat at 100 mg/kg, po qd administered for 14 days", "assay_type": "ADME, organism-based", "conditions": "in vivo, 336 h", "summary_of_the_method": "as §1"}, "[4]": {"system": "Canis familiaris", "assay": "Toxicity in telemetered beagle dog assessed as increase in systolic pressure at 10 mg/kg administered via oral gavage measured over 24 hrs", "assay_type": "organism-based, Canis lupus familiaris", "conditions": "in vivo"}, "[5]": {"system": "Rattus norvegicus", "assay": "Unbound Cmax in Wistar Han IGS rat at 30 mg/kg, po qd administered for 1 month", "assay_type": "ADME, organism-based", "conditions": "in vivo", "summary_of_the_method": "as §1"}, "[6]": {"system": "Rattus norvegicus", "assay": "Toxicity in Wistar Han IGS rat at 30 mg/kg, po qd administered for 1 month", "assay_type": "organism-based", "conditions": "in vivo", "summary_of_the_method": "(§2)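 Wistar Han rats, daily oral dosing for 14 days (5/sex/dose) or 1 month (10/sex/dose); microscopic findings reported as incidence by sex, plus organ weights.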"}, "[7]": {"system": "Canis familiaris", "assay": "Unbound Cmax in beagle dog […] at 300 mg/kg, po qd administered for 14 days", "assay_type": "ADME, organism-based, Canis lupus familiaris", "conditions": "in vivo, 336 h", "summary_of_the_method": "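Exploratory 14-day dog toxicity study with daily oral dosing. Toxicokinetic exposure is reported as the mean with male and female systemic values combined.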"}, "[8]": {"system": "Canis familiaris", "assay": "Toxicity in beagle dog assessed as unscheduled death at 300 mg/kg, po qd administered for 14 days", "assay_type": "organism-based, Canis lupus familiaris", "conditions": "in vivo, 336 h"}, "[9]": {"system": "Canis familiaris", "assay": "Toxicity in beagle dog assessed as renal tubular degeneration at 300 mg/kg, po qd administered for 14 days", "assay_type": "organism-based, Canis lupus familiaris", "conditions": "in vivo, 336 h"}, "[10]": {"system": "Rattus norvegicus", "assay": "Toxicity in Wistar Han IGS rat assessed as foamy macrophage accumulation in lung at 500 mg/kg, po qd administered for 14 days", "assay_type": "organism-based", "conditions": "in vivo, 336 h", "summary_of_the_method": "as §2"}, "[11]": {"system": "Canis familiaris", "assay": "Toxicity in beagle dog assessed as increase in heart rate at 50 to 150 mg/kg, po qd administered for 1 month", "assay_type": "organism-based, Canis lupus familiaris", "conditions": "in vivo"}, "[12]": {"system": "Canis familiaris", "assay": "In vivo inhibition of DGAT2 in beagle dog assessed as coverage of in vitro IC50 for dog DGAT2 at 2 mg/kg, po qd administered for 1 month", "assay_type": "functional, Canis lupus familiaris", "set-up": "scale not given: the % may be the effect or the level left", "summary_of_the_method": "(§3)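 Beagle dogs, once-daily oral dosing for 14 days or 1 month; systemic exposure with sexes combined; coverage is the average % above dog DGAT2 IC50 at steady state over the 24 h dosing interval.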"}, "[13]": {"system": "Canis familiaris", "assay": "In vivo inhibition of DGAT2 in beagle dog assessed as coverage of in vitro IC50 for dog DGAT2 at 50 mg/kg, po qd administered for 1 month", "assay_type": "functional, Canis lupus familiaris", "set-up": "scale not given: the % may be the effect or the level left", "summary_of_the_method": "as §3"}, "[14]": {"system": "Canis familiaris", "assay": "Toxicity in telemetered beagle dog assessed as emesis at 20 mg/kg, iv administered as single bolus dose over 2 mins", "assay_type": "organism-based, Canis lupus familiaris", "conditions": "in vivo"}, "[15]": {"target": "T1, Diacylglycerol O-acyltransferase 1 (Homo sapiens, UniProt O75907)", "T1 sequence (O75907 whole entry)": "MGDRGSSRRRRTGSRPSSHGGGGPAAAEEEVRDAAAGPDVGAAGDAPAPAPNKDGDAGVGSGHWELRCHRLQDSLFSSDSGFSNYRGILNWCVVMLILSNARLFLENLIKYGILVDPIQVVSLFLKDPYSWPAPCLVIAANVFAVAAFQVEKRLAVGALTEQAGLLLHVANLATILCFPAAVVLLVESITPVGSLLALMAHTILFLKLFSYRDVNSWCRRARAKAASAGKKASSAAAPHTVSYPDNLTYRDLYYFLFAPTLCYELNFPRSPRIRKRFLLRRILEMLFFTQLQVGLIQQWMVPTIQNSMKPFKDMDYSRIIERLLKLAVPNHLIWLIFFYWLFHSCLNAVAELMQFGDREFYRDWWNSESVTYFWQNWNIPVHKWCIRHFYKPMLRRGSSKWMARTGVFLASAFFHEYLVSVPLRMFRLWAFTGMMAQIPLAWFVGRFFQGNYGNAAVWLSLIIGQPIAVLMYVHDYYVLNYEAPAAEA", "assay": "Inhibition of DGAT1 (unknown origin)"}, "[16]": {"assay": "Apparent intrinsic clearance in human hepatocytes assessed per million cells", "assay_type": "ADME, cell-based, Hepatocyte"}, "[17]": {"target": "Cytochrome P450 3A4 (Homo sapiens, UniProt P08684)", "sequence (P08684 whole entry)": "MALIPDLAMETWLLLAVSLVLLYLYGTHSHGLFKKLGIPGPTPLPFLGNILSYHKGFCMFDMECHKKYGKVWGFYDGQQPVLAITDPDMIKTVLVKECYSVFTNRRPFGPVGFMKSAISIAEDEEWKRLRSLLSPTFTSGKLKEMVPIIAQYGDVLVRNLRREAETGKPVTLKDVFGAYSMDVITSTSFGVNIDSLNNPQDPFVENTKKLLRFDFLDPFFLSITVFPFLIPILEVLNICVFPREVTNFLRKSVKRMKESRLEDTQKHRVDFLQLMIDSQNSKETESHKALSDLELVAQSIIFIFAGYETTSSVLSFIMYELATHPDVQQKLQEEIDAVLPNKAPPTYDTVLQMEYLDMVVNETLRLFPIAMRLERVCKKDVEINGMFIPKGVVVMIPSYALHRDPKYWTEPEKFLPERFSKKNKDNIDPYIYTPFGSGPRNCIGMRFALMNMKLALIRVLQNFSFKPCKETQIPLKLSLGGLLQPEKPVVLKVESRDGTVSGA", "assay": "Drug metabolism in human liver microsomes assessed as fraction of CYP3A4-mediated oxidative metabolism preincubated for 5 mins followed by addition of NADPH regenerating system and measured after 2.5 to 60 mins", "assay_type": "ADME", "summary_of_the_method": "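Fractions of metabolism attributed to CYP oxidation and UGT glucuronidation were derived from human liver microsomal incubations. For the glucuronidation arm, microsomes were supplemented with the UGT cofactor UDP-glucuronic acid.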"}, "[18]": {"assay": "Apparent permeability of the compound at pH 7.4", "assay_type": "ADME", "conditions": "not told"}, "[19]": {"assay": "Volume of distribution at steady state in beagle dog at 1 mg/kg, iv", "assay_type": "ADME, organism-based, Canis lupus familiaris", "conditions": "in vivo, read-out: Vdss", "summary_of_the_method": "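Male Beagle dogs, single iv dose, crystalline form of compound; value is the mean of two experiments.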"}, "[20]": {"assay": "Ratio of Cmax in beagle dog at 30 mg/kg, po qd administered for 1 month to IC50 for in vitro inhibition of dog DGAT2", "assay_type": "organism-based, Canis lupus familiaris", "conditions": "in vivo", "summary_of_the_method": "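One-month toxicity study in Beagle dogs with N = 2/sex/dose. Plasma exposure at each dose level was referenced to the dog DGAT2 enzymatic IC50, reported as the geometric mean of at least three replicates.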"}, "[21]": {"system": "Canis familiaris", "assay": "In vivo inhibition of DGAT2 in beagle dog assessed as coverage of in vitro IC50 for dog DGAT2 at 3 mg/kg, po qd administered for 1 month", "assay_type": "functional, Canis lupus familiaris", "set-up": "scale not given: the % may be the effect or the level left", "summary_of_the_method": "as §3"}, "[22]": {"system": "Canis familiaris", "assay": "In vivo inhibition of DGAT2 in beagle dog assessed as coverage of in vitro IC50 for dog DGAT2 at 30 mg/kg, po qd administered for 1 month", "assay_type": "functional, Canis lupus familiaris", "set-up": "scale not given: the % may be the effect or the level left", "summary_of_the_method": "as §3"}, "[23]": {"system": "Canis familiaris", "assay": "Toxicity in telemetered beagle dog assessed as increase in heart rate at 25 mg/kg administered via oral gavage measured during 4 hrs of post dosing", "assay_type": "organism-based, Canis lupus familiaris", "conditions": "in vivo"}},
  "data": [
    {"smiles": "CS(=O)(=O)O.O=C([C@@H]1CCCN(c2ccc3nc(C4(n5cc(Cl)cn5)CC4)[nH]c3n2)C1)N1CCCC1", "values": [
      {"measurement": "fCmax", "setting": "[1]", "value": 390, "unit": "nM"},
      {"measurement": "fCmax", "setting": "[2]", "value": 18.8, "unit": "µM"},
      {"measurement": "fAUC", "setting": "[3]", "value": 25600, "unit": "ng·h/mL"},
      {"measurement": "Activity", "setting": "[4]", "value": 3, "unit": "mmHg"},
      {"measurement": "fCmax", "setting": "[5]", "value": 2020, "unit": "nM"},
      {"measurement": "Activity", "setting": "[6]", "value": "Non-Toxic"},
      {"measurement": "fCmax", "setting": "[7]", "value": 15.3, "unit": "µM"},
      {"measurement": "Activity", "setting": "[8]", "value": "Toxic"},
      {"measurement": "Activity", "setting": "[9]", "value": "Toxic"},
      {"measurement": "Activity", "setting": "[10]", "value": "Toxic"},
      {"measurement": "Activity", "setting": "[11]", "value": "Toxic"},
      {"measurement": "Activity", "setting": "[12]", "value": 60, "unit": "%"},
      {"measurement": "Activity", "setting": "[13]", "value": ">99", "unit": "%"},
      {"measurement": "Activity", "setting": "[14]", "value": "Non-Toxic"}
    ]},
    {"smiles": "C[C@@H](c1nc2ccc(N3CCC[C@@H](C(=O)N4CCCC4)C3)nc2[nH]1)n1cc(Cl)cn1", "values": [
      {"measurement": "IC50", "setting": "[15]", "value": "> 50", "unit": "µM"},
      {"measurement": "CLH(app)", "setting": "[16]", "value": 16.1, "unit": "µL/min"},
      {"measurement": "Ratio", "setting": "[17]", "value": 0.61},
      {"measurement": "Papp", "setting": "[18]", "value": 13.1, "unit": "×10⁻⁶ cm/s"},
      {"measurement": "Vd", "setting": "[19]", "value": 0.54, "unit": "L/kg"},
      {"measurement": "Ratio", "setting": "[20]", "value": 92},
      {"measurement": "Activity", "setting": "[21]", "value": 65, "unit": "%"},
      {"measurement": "Activity", "setting": "[22]", "value": 96, "unit": "%"},
      {"measurement": "Activity", "setting": "[23]", "value": 10, "unit": "bpm"}
    ]}
  ]
}
